Assays:
Assay type in all cases: functional, cell-based
[1] = Anticancer activity against human 1205 Lu cells assessed as inhibition of cell growth after 24 hrs by MTT assay
Procedure, shortened: (§1)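 MTT assay at 3,000 cells/well. Cells treated with DMSO or seven concentrations from 0.5 to 50 µM for 24, 48 or 72 h. MTT added 3 h before the end point; formazan dissolved in DMSO and read at 570 and 630 nm. IC50 is the concentration giving 50% growth inhibition. Media: PANC-1, BxPC3 and 1205Lu in DMEM; DU145 and A549 in RPMI 1640; HT29, HCT116 and RKO in McCoy's 5A, all with 10% FBS and pen/strep, at 37 °C and 5% CO2.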

[2] = Anticancer activity against human 1205 Lu cells assessed as inhibition of cell growth after 48 hrs by MTT assay; procedure, shortened: as §1
[3] = Anticancer activity against human 1205 Lu cells assessed as inhibition of cell growth after 72 hrs by MTT assay; procedure, shortened: as §1
A549 [4] = experiment: Anticancer activity against human A549 cells assessed as inhibition of cell growth after 24 hrs by MTT assay; conditions: A549, 24 h; procedure, shortened: as §1
RKO [5] = experiment: Anticancer activity against human RKO cells assessed as inhibition of cell growth after 48 hrs by MTT assay; procedure, shortened: as §1
A549 [6] = experiment: Anticancer activity against human A549 cells assessed as inhibition of cell growth after 48 hrs by MTT assay; conditions: A549, 48 h; procedure, shortened: as §1
A549 [7] = experiment: Anticancer activity against human A549 cells assessed as inhibition of cell growth after 72 hrs by MTT assay; conditions: A549, 72 h; procedure, shortened: as §1
[8] = Anticancer activity against human DU145 cells assessed as inhibition of cell growth after 24 hrs by MTT assay; conditions: DU-145, 24 h; procedure, shortened: as §1
[9] = Anticancer activity against human DU145 cells assessed as inhibition of cell growth after 48 hrs by MTT assay; conditions: DU-145, 48 h; procedure, shortened: as §1
[10] = Anticancer activity against human DU145 cells assessed as inhibition of cell growth after 72 hrs by MTT assay; conditions: DU-145, 72 h; procedure, shortened: as §1
[11] = Anticancer activity against human HCT116 cells assessed as inhibition of cell growth after 24 hrs by MTT assay; conditions: HCT-116, 24 h; procedure, shortened: as §1
[12] = Anticancer activity against human HCT116 cells assessed as inhibition of cell growth after 48 hrs by MTT assay; conditions: HCT-116, 48 h; procedure, shortened: as §1
[13] = Anticancer activity against human HCT116 cells assessed as inhibition of cell growth after 72 hrs by MTT assay; conditions: HCT-116, 72 h; procedure, shortened: as §1
RKO [14] = experiment: Anticancer activity against human RKO cells assessed as inhibition of cell growth after 24 hrs by MTT assay; procedure, shortened: as §1
[15] = Anticancer activity against human PANC1 cells assessed as inhibition of cell growth after 24 hrs by MTT assay; conditions: PANC-1, 24 h; procedure, shortened: as §1
[16] = Anticancer activity against human PANC1 cells assessed as inhibition of cell growth after 48 hrs by MTT assay; conditions: PANC-1, 48 h; procedure, shortened: as §1
[17] = Anticancer activity against human PANC1 cells assessed as inhibition of cell growth after 72 hrs by MTT assay; conditions: PANC-1, 72 h; procedure, shortened: as §1
[18] = Anticancer activity against human BxPC3 cells assessed as inhibition of cell growth after 24 hrs by MTT assay; conditions: BXPC-3, 24 h; procedure, shortened: as §1
[19] = Anticancer activity against human BxPC3 cells assessed as inhibition of cell growth after 48 hrs by MTT assay; conditions: BXPC-3, 48 h; procedure, shortened: as §1
[20] = Anticancer activity against human BxPC3 cells assessed as inhibition of cell growth after 72 hrs by MTT assay; conditions: BXPC-3, 72 h; procedure, shortened: as §1
HT-29 [21] = experiment: Anticancer activity against human HT-29 cells assessed as inhibition of cell growth after 24 hrs by MTT assay; conditions: HT-29, 24 h; procedure, shortened: as §1
HT-29 [22] = experiment: Anticancer activity against human HT-29 cells assessed as inhibition of cell growth after 48 hrs by MTT assay; conditions: HT-29, 48 h; procedure, shortened: as §1
HT-29 [23] = experiment: Anticancer activity against human HT-29 cells assessed as inhibition of cell growth after 72 hrs by MTT assay; conditions: HT-29, 72 h; procedure, shortened: as §1
RKO [24] = experiment: Anticancer activity against human RKO cells assessed as inhibition of cell growth after 72 hrs by MTT assay; procedure, shortened: as §1

Compound | IC50 [1] | IC50 [2] | IC50 [3] | IC50 (A549 [4]) | IC50 (RKO [5]) | IC50 (A549 [6]) | IC50 (A549 [7]) | IC50 [8] | IC50 [9] | IC50 [10] | IC50 [11] | IC50 [12] | IC50 [13] | IC50 (RKO [14]) | IC50 [15] | IC50 [16] | IC50 [17] | IC50 [18] | IC50 [19] | IC50 [20] | other results
N=C(N)SCc1ccc2c(c1)C(=O)c1ccccc1C2=O | 9.4 µM | 8.5 µM | 6.3 µM | 9.7 µM | 20.4 µM | 8.7 µM | 7.6 µM | 29.8 µM | 22.9 µM | 31.2 µM | 20.2 µM | 10.7 µM | 10.3 µM | 28.9 µM | 7.6 µM | 7.4 µM | 6.8 µM | 4.1 µM | 9 µM | 7.9 µM | IC50 (HT-29 [21]): 17 µM; IC50 (HT-29 [22]): 8.1 µM; IC50 (HT-29 [23]): 7.4 µM; IC50 (RKO [24]): 21 µM
O=c1[nH]cc(F)c(=O)[nH]1 [FLUOROURACIL] |  |  |  |  | 41.1 µM |  |  |  |  |  | > 50 µM | > 50 µM | 27.8 µM | > 50 µM |  |  |  |  |  |  | IC50 (HT-29 [21]): > 50 µM; IC50 (HT-29 [22]): 25 µM; IC50 (HT-29 [23]): 6.3 µM; IC50 (RKO [24]): 6.8 µM
N=C(N)SCc1c2ccccc2nc2ccccc12 | > 50 µM | > 50 µM | > 50 µM | > 50 µM |  | > 50 µM | > 50 µM | > 50 µM | > 50 µM | > 50 µM | > 50 µM | > 50 µM | 45.1 µM |  | > 50 µM | > 50 µM | > 50 µM | > 50 µM | > 50 µM | 46.3 µM | 
Cc1noc(C)c1C[Se]C(=N)N | > 50 µM | > 50 µM | 3.4 µM | > 50 µM |  | 2.8 µM | 1.2 µM | > 50 µM | 22 µM | 7.4 µM | > 50 µM | 45 µM | 4.6 µM |  | > 50 µM | 37.4 µM | 13.6 µM | > 50 µM | 6.8 µM | 2.4 µM | 
N=C(N)[Se]Cc1ccc(-n2cccc2)cc1 | > 50 µM | > 50 µM | > 50 µM | 25.3 µM |  | 16.3 µM | 12.8 µM | > 50 µM | > 50 µM | > 50 µM | > 50 µM | > 50 µM | > 50 µM |  | > 50 µM | > 50 µM | > 50 µM | > 50 µM | 14.7 µM | 8.3 µM | 

— ChEMBL document CHEMBL3779798, “Novel seleno- and thio-urea derivatives with potent in vitro activities against several cancer cell lines” (Eur J Med Chem, 2016)
